From BindingDB's records for doi:10.1021/acs.jnatprod.7b00271 (University of Eastern Piedmont, 2017)
pEC50, pIC50: −log10 of the molar value.

Key:
[1] = target: T1, Nuclear factor erythroid 2-related factor 2 (Homo sapiens, UniProt Q16236); assay: Activation of Nrf2 (unknown origin) expressed in human HaCaT-ARE-luc cells after 6 hrs by luciferase reporter gene assay
T1 sequence (Q16236 whole entry): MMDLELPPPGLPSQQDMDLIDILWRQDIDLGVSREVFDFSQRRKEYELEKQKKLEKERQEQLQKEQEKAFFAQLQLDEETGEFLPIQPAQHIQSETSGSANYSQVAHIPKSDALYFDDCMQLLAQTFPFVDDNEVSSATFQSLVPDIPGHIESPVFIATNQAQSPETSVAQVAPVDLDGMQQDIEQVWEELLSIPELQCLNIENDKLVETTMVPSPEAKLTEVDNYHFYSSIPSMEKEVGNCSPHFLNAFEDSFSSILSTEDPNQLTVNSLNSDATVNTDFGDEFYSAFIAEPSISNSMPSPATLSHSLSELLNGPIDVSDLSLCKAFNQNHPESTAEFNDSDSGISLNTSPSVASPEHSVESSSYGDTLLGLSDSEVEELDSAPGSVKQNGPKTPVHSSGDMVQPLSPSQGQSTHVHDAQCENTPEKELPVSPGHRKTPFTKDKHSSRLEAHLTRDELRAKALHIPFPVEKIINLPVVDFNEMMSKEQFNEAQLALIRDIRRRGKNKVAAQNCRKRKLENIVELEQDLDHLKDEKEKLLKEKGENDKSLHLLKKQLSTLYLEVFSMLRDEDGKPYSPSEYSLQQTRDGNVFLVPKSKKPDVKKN
Procedure, shortened: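 HaCaT-ARE-Luc keratinocytes in DMEM with 10% FBS, 37 °C, 5% CO2, exposed to compounds for 6 h. Cells then washed with PBS and lysed (Tris-phosphate pH 7.8, MgCl2, DTT, Triton X-100, glycerol, 15 min RT). Luciferase RLU read on the supernatant and EC50 derived. Mean of at least five independent experiments.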

[2] = target: Signal transducer and activator of transcription 3 (Homo sapiens, UniProt P40763); assay: Inhibition of IFN-gamma stimulated STAT3 (unknown origin) expressed in human HeLa cells after 6 hrs by luciferase reporter gene assay
Sequence of Signal transducer and activator of transcription 3 (P40763 whole entry): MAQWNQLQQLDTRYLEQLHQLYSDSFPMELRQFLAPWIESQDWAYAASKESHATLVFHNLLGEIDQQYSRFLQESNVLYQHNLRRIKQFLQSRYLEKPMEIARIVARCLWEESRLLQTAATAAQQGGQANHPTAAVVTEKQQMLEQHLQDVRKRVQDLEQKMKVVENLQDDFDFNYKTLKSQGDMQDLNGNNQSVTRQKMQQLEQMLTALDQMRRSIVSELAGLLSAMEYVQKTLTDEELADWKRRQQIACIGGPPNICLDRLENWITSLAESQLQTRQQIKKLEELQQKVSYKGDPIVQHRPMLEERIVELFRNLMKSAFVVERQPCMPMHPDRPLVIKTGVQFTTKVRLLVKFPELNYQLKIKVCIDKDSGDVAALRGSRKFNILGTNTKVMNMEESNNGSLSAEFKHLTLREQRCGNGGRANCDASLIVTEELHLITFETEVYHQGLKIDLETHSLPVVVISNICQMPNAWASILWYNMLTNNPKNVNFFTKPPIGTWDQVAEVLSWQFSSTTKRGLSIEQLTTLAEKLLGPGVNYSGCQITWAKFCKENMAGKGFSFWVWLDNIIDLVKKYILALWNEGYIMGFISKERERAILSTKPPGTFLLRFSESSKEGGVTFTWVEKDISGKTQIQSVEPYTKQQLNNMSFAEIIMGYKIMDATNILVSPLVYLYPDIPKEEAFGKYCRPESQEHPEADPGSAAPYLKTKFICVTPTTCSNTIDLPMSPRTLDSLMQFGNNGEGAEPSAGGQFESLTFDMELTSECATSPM
Procedure, shortened: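 HeLa-STAT3-Luc cells stimulated with γIFN (20 IU/mL) with or without compounds for 6 h. PBS-washed cells lysed 15 min at room temperature and luciferase RLU measured. Values expressed as percent inhibition of IFN-γ-induced activity (taken as 100%). Mean of at least five independent experiments.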

| Compound | pEC50 [1] | pIC50 [2] |
| --- | --- | --- |
| COC(=O)[C@]12CCC(C)(C)C[C@H]1C1=CC[C@@H]3[C@@]4(C)C=C(c5ccc(C#N)cc5)C(=O)C(C)(C)[C@@H]4CC[C@@]3(C)[C@]1(C)CC2 | < 4.60 | < 4.60 |
| CCOC(=O)/C=C/C1=C[C@]2(C)[C@H]3CC=C4[C@@H]5CC(C)(C)CC[C@]5(C(=O)OC)CC[C@@]4(C)[C@]3(C)CC[C@H]2C(C)(C)C1=O | < 4.60 | < 4.60 |
| COC(=O)[C@]12CCC(C)(C)C[C@H]1[C@H]1C(=O)C=C3[C@@]4(C)C=C(C#N)C(=O)C(C)(C)[C@@H]4CC[C@@]3(C)[C@]1(C)CC2 [CDDO-Me, 2] | 7.22 |  |
| COC(=O)[C@]12CCC(C)(C)C[C@H]1C1=CC[C@@H]3[C@@]4(C)CC(C#N)=C(O)C(C)(C)[C@@H]4CC[C@@]3(C)[C@]1(C)CC2 | < 4.60 | < 4.60 |
| COC(=O)[C@]12CCC(C)(C)C[C@H]1C1=CC[C@@H]3[C@@]4(C)C=C(C#Cc5ccccc5)C(=O)C(C)(C)[C@@H]4CC[C@@]3(C)[C@]1(C)CC2 | < 4.60 | < 4.60 |
| COC(=O)[C@]12CCC(C)(C)C[C@H]1C1=CC[C@@H]3[C@@]4(C)CC(C=O)=C(O)C(C)(C)[C@@H]4CC[C@@]3(C)[C@]1(C)CC2 | < 4.60 | < 4.60 |
| CC1(C)CC[C@]2(C(=O)O)CC[C@]3(C)C(=CC[C@@H]4[C@@]5(C)CC[C@H](O)C(C)(C)[C@@H]5CC[C@]43C)[C@@H]2C1 [Oleanolic acid (OA)(Compound 1)] |  | < 4.30 |
| COC(=O)[C@]12CCC(C)(C)C[C@H]1C1=CC[C@@H]3[C@@]4(C)Cc5cnoc5C(C)(C)[C@@H]4CC[C@@]3(C)[C@]1(C)CC2 | < 4.60 | < 4.60 |
| COC(=O)[C@]12CCC(C)(C)C[C@H]1C1=CC[C@@H]3[C@@]4(C)CCC(=O)C(C)(C)[C@@H]4CC[C@@]3(C)[C@]1(C)CC2 | < 4.60 | < 4.60 |
| COC(=O)[C@]12CCC(C)(C)C[C@H]1C1=CC[C@@H]3[C@@]4(C)C=C(c5ccccc5)C(=O)C(C)(C)[C@@H]4CC[C@@]3(C)[C@]1(C)CC2 | < 4.60 | < 4.60 |
| COC(=O)[C@]12CCC(C)(C)C[C@H]1C1=CC[C@@H]3[C@@]4(C)C=C(c5ccc(OC)cc5)C(=O)C(C)(C)[C@@H]4CC[C@@]3(C)[C@]1(C)CC2 | < 4.60 | < 4.60 |

Further lines, results first:

| pEC50 [1] | pIC50 [2] | Compound |
| --- | --- | --- |
| < 4.60 | < 4.60 | COC(=O)[C@]12CCC(C)(C)C[C@H]1C1=CC[C@@H]3[C@@]4(C)C=C(OC(C)=O)C(=O)C(C)(C)[C@@H]4CC[C@@]3(C)[C@]1(C)CC2 |
| < 4.60 | < 4.60 | COC(=O)C1=C[C@]2(C)[C@H]3CC=C4[C@@H]5CC(C)(C)CC[C@]5(C(=O)OC)CC[C@@]4(C)[C@]3(C)CC[C@H]2C(C)(C)C1=O |
| < 4.60 | < 4.60 | COC(=O)[C@]12CCC(C)(C)C[C@H]1C1=CC[C@@H]3[C@@]4(C)C=CC(=O)C(C)(C)[C@@H]4CC[C@@]3(C)[C@]1(C)CC2 |
| 4.94 | < 4.60 | COC(=O)[C@]12CCC(C)(C)C[C@H]1C1=CC[C@@H]3[C@@]4(C)C=C(Br)C(=O)C(C)(C)[C@@H]4CC[C@@]3(C)[C@]1(C)CC2 |
| < 4.60 | < 4.60 | COC(=O)[C@]12CCC(C)(C)C[C@H]1C1=CC[C@@H]3[C@@]4(C)C=C(I)C(=O)C(C)(C)[C@@H]4CC[C@@]3(C)[C@]1(C)CC2 |
| 5.96 |  | COC(=O)[C@]12CCC(C)(C)C[C@H]1C1=CC[C@@H]3[C@@]4(C)C=C(C#N)C(=O)C(C)(C)[C@@H]4CC[C@@]3(C)[C@]1(C)CC2 |
| 5.61 | 4.59 | COC(=O)[C@]12CCC(C)(C)C[C@H]1C1=CC[C@@H]3[C@@]4(C)C=C(C(=O)O)C(=O)C(C)(C)[C@@H]4CC[C@@]3(C)[C@]1(C)CC2 |
